Results taken from ChEMBL document CHEMBL4393712, “Discovery of chalcone-modified estradiol analogs as antitumour agents that Inhibit tumour angiogenesis and epithelial to mesenchymal transition” (Eur J Med Chem, 2019).
The source made the active and inactive calls. The calls are words filed in the database; no cut-off is given here.

Key:
SK-N-SH = assay: Antitumour activity against human SK-N-SH cells assessed as cell growth inhibition measured after 72 hrs by SRB assay; format: functional, cell-based
Method in brief: (§1)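 Exponentially growing cells trypsinized, seeded at 5 × 10^4 cells/mL in 96-well plates, cultured overnight, then exposed to compounds for 72 h. Cells fixed with 10% TCA 1 h, stained with SRB 15 min, dye dissolved in Tris-HCl, absorbance read; 50% growth-inhibitory concentration calculated.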

B16 = assay: Antitumour activity against mouse B16 cells assessed as cell growth inhibition measured after 72 hrs by SRB assay; format: functional, cell-based; conditions: B16, 72 h; method in brief: as §1
ECa-109 cell line = assay: Antitumour activity against human EC109 cells assessed as cell growth inhibition measured after 72 hrs by SRB assay; format: functional, cell-based; conditions: ECa-109, 72 h; method in brief: as §1
MGC-803 = assay: Antitumour activity against human MGC803 cells assessed as cell growth inhibition measured after 72 hrs by SRB assay; format: functional, cell-based; conditions: MGC-803, 72 h; method in brief: as §1
A549 = assay: Antitumour activity against human A549 cells assessed as cell growth inhibition measured after 72 hrs by SRB assay; format: functional, cell-based; conditions: A549, 72 h; method in brief: as §1
SMMC-7721 = assay: Antitumour activity against human SMMC7721 cells assessed as cell growth inhibition measured after 72 hrs by SRB assay; format: functional, cell-based; conditions: SMMC-7721, 72 h; method in brief: as §1
HEK293 = assay: Cytotoxicity against human HEK293 cells measured after 48 to 72 hrs by MTT assay; format: cell-based
Method in brief: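 Cells seeded at 3 × 10^3 per well in 96-well plates, incubated overnight, then given fresh medium with a range of drug concentrations for 48 h or 72 h. MTT added (final 500 µg/mL) for 4 h, formazan dissolved in DMSO, absorbance at 570 nm; IC50 derived. Mean ± SD of 3 independent tests.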

[1] = Solubility of the compound in water; format: physicochemical; conditions: buffer
Chorioallantoic membrane = assay: Antiangiogenic activity in chicken chorioallantoic membrane assessed as reduction in neovascularization at 50 ug/ml measured after 72 hrs by CAM assay; format: functional; conditions: Gallus gallus
Method in brief: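 Fertilized chicken eggs incubated 6 days at 37 °C; shell windowed and CAM treated (compounds and controls at […] as printed; saline vehicle control). Eggs re-incubated humidified; membranes fixed and harvested after 72 h. Angiogenesis scored by counting blood vessels and imaging neovascular zones; ten eggs per group.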

CCRF-CEM = assay: Anticancer activity against human CCRF-CEM cells measured after 48 hrs by SRB assay; format: functional
K562 = assay: Anticancer activity against human K562 cells measured after 48 hrs by SRB assay; format: functional; conditions: K562, 48 h
RPMI-8226 = assay: Anticancer activity against human RPMI8226 cells measured after 48 hrs by SRB assay; format: functional; conditions: RPMI-8226, 48 h
SR = assay: Anticancer activity against human SR cells measured after 48 hrs by SRB assay; format: functional
MCF7 = assay: Antiproliferative activity against human MCF7 cells measured after 72 hrs by MTT assay; format: functional, cell-based; conditions: MCF7, 72 h
MDA-MB-231 = assay: Antiproliferative activity against human MDA-MB-231 cells measured after 72 hrs by MTT assay; format: functional, cell-based; conditions: MDA-MB-231, 72 h
HCT-116 = assay: Antiproliferative activity against human HCT116 cells measured after 48 hrs by SRB assay; format: functional; conditions: HCT-116, 48 h
NCI-H460 = assay: Antiproliferative activity against human NCI-H460 cells measured after 48 hrs by SRB assay; format: functional; conditions: NCI-H460, 48 h
U-251 = assay: Antiproliferative activity against human U251 cells measured after 48 hrs by SRB assay; format: functional; conditions: U-251, 48 h
MDA-MB-435 = assay: Antiproliferative activity against human MDA-MB-435 cells measured after 48 hrs by SRB assay; format: functional; conditions: MDA-MB-435, 48 h
HeLa = assay: Antiproliferative activity against human HeLa cells measured after 72 hrs by MTT assay; format: functional, cell-based

SMILES	IC50 (SK-N-SH) [µM]	IC50 (B16) [µM]	IC50 (MGC-803) [µM]	IC50 (A549) [µM]	IC50 (SMMC-7721) [µM]	solubility [1]	IC50 (ECa-109 cell line) [µM]	IC50 (HEK293) [µM]	also measured
COc1cc2c(cc1O)CC[C@@H]1[C@@H]2CC[C@]2(C)C(=O)/C(=C/c3ccc(C)cc3)C[C@@H]12	20.1	6	20.5	53	20.8		22.5		
COc1cc2c(cc1O)CC[C@@H]1[C@@H]2CC[C@]2(C)C(=O)/C(=C/c3ccccc3)C[C@@H]12	22.4	17.8	17.7	19.4	17.2		22.8		
COc1cc2c(cc1O)CC[C@@H]1[C@@H]2CC[C@]2(C)C(=O)/C(=C/c3ccc(Br)cc3)C[C@@H]12	42	2.6	14.1	39.4	0.1	Soluble	17.6	48.9	inhibition (Chorioallantoic membrane): Active
CN1CCN(C(=O)COc2ccc(/C=C3\C[C@H]4[C@@H]5CC=C6CC(Cl)CC[C@]6(C)[C@H]5CC[C@]4(C)C3=O)cc2)CC1 (some centres undefined)									GI50 (CCRF-CEM): 3.94 µM; GI50 (K562): 2.61 µM; GI50 (RPMI-8226): 6.9 µM; GI50 (SR): 1.79 µM
COc1cc2c(cc1O)CC[C@@H]1[C@@H]2CC[C@]2(C)C(=O)/C(=C/c3cccc(Cl)c3)C[C@@H]12	21	10.1	12.3	22.6	16.9	Soluble	24.3	77.1	inhibition (Chorioallantoic membrane): Active
C[C@]12CC[C@H]3[C@@H](CCC4=CC(=O)CC[C@@]43C)[C@@H]1CC[C@@H]2C(=O)/C=C/c1ccc(F)cc1									IC50 (MCF7): 2 µM; IC50 (MDA-MB-231): 2 µM
COc1cc2c(cc1O)CC[C@@H]1[C@@H]2CC[C@]2(C)C(=O)/C(=C/c3cccc(OC)c3OC)C[C@@H]12	18.2	12.7	18.3	20.4	8.6	Soluble	10.5	51	
C[C@]12CC[C@@H]3c4cc(C(=O)/C=C/c5ccc(Cl)cc5Cl)c(O)cc4CC[C@H]3[C@@H]1CC[C@@H]2O	22.7	13.1	12.5	13.7	14.5		19.4		
C=C1CC[C@H]2[C@@H]3CCc4cc(O)c(/C=C/C(=O)c5cc(OC)c(OC)c(OC)c5)cc4[C@H]3CC[C@]12C									GI50 (HCT-116): 1.6 µM; GI50 (NCI-H460): 2.6 µM; GI50 (U-251): 1.4 µM; GI50 (MDA-MB-435): 1.6 µM
COc1ccccc1/C=C/C(=O)c1cc2c(cc1O)CC[C@@H]1[C@@H]2CC[C@]2(C)[C@@H](O)CC[C@@H]12	22.2	16.5	9.8	5.9	0.6		26.5		
COc1cc2c(cc1O)CC[C@@H]1[C@@H]2CC[C@]2(C)C(=O)/C(=C/c3ccc(S(C)(=O)=O)cc3)C[C@@H]12	20.5	7.7	10.5	5.9	37.3		18.2	> 100	
C[C@]12CC[C@@H]3c4cc(C(=O)/C=C/c5ccc(OCc6ccccc6)cc5)c(O)cc4CC[C@H]3[C@@H]1CC[C@@H]2O	> 128	> 128	> 128	52.6	> 128	Soluble	> 128	> 100	inhibition (Chorioallantoic membrane): Active
COc1ccc(/C=C/C(=O)c2cc3c(cc2O)CC[C@@H]2[C@@H]3CC[C@]3(C)[C@@H](O)CC[C@@H]23)cc1	18.9	17.4	12.2	8.6	16.1		18.2		
COc1cc2c(cc1O)CC[C@@H]1[C@@H]2CC[C@]2(C)C(=O)/C(=C/c3ccc(F)cc3)C[C@@H]12	27	16.8	13.5	25.3	8.2	Soluble	19.9	87.8	inhibition (Chorioallantoic membrane): Active
C[C@]12CC[C@@H]3c4ccc(O)cc4CC[C@H]3[C@@H]1C/C(=N\O)C2=O									IC50 (HeLa): 4.41 µM
COc1cc2c(cc1O)CC[C@@H]1[C@@H]2CC[C@]2(C)C(=O)/C(=C/c3cccc([N+](=O)[O-])c3)C[C@@H]12	24.5	6.7	12.7	21.2	8.1	Soluble	23.3		

The next lines start with results.

IC50 (SK-N-SH) [µM]	IC50 (B16) [µM]	IC50 (MGC-803) [µM]	IC50 (A549) [µM]	IC50 (SMMC-7721) [µM]	solubility [1]	SMILES	IC50 (ECa-109 cell line) [µM]	IC50 (HEK293) [µM]	also measured
4.5	8.9	4	5.5	26.1	Soluble	COc1cccc(/C=C/C(=O)c2cc3c(cc2O)CC[C@@H]2[C@@H]3CC[C@]3(C)[C@@H](O)CC[C@@H]23)c1	5.6	13.1	inhibition (Chorioallantoic membrane): Active
10.3	12.4	8	10.9	6.3		C[C@]12CC[C@@H]3c4cc(C(=O)/C=C/c5cccc(Cl)c5)c(O)cc4CC[C@H]3[C@@H]1CC[C@@H]2O	8.5		
17.8	16.5	15.8	15.5	1.7		COc1cc2c(cc1O)CC[C@@H]1[C@@H]2CC[C@]2(C)C(=O)/C(=C/c3ccc(Cl)cc3Cl)C[C@@H]12	15.3		
8	14.2	10.7	15	5.1		COc1cc2c(cc1O)CC[C@@H]1[C@@H]2CC[C@]2(C)C(=O)/C(=C/c3cc(F)cc(F)c3)C[C@@H]12	16.2		
14.3	18.8	18.7	14.5	2.8		COc1cc2c(cc1O)CC[C@@H]1[C@@H]2CC[C@]2(C)C(=O)/C(=C/c3cc(OC)c(OC)c(OC)c3)C[C@@H]12	13.9		
16.4	15.9	8.3	15.5	11.3		C[C@]12CC[C@@H]3c4cc(C(=O)/C=C/c5ccccc5Cl)c(O)cc4CC[C@H]3[C@@H]1CC[C@@H]2O	13.2		
15	15.3	15.7	12.1	44.9		C[C@]12CC[C@@H]3c4cc(C(=O)/C=C/c5ccc(Cl)cc5)c(O)cc4CC[C@H]3[C@@H]1CC[C@@H]2O	14		
